According to ChEMBL document CHEMBL4387752, “Identification of substituted benzothiazole sulfones as potent and selective inhibitors of endothelial lipase” (Bioorg Med Chem Lett, 2019):
One block for each compound: values may come before it. Activity calls are given as the source filed them. The rule behind the calls is not given here.

Assays:
[1] = Permeability of compound at pH 5.5 by PAMPA; format: ADME; conditions: read-out: permeability
How it was run: (§1)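 Permeability was measured by parallel artificial membrane permeability assay (PAMPA) at pH 5.5 and pH 7.4. Values are reported in nm/s.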

[2] = organism: Homo sapiens; test: Selectivity index, ratio of IC50 for inhibition of human hepatic lipase expressed in African green monkey COS7 cells to IC50 for inhibition of human endothelial lipase derived from human HT1080 cell conditioned media; format: cell-based
[3] = target: T1, Endothelial lipase (Mus musculus, UniProt Q9WVG5); test: Inhibition of mouse endothelial lipase expressed in HEK293F cells using D31-POPC-HDL as substrate incubated for 2 hrs in presence of mouse plasma by LC/MS analysis
T1 sequence (Q9WVG5 whole entry): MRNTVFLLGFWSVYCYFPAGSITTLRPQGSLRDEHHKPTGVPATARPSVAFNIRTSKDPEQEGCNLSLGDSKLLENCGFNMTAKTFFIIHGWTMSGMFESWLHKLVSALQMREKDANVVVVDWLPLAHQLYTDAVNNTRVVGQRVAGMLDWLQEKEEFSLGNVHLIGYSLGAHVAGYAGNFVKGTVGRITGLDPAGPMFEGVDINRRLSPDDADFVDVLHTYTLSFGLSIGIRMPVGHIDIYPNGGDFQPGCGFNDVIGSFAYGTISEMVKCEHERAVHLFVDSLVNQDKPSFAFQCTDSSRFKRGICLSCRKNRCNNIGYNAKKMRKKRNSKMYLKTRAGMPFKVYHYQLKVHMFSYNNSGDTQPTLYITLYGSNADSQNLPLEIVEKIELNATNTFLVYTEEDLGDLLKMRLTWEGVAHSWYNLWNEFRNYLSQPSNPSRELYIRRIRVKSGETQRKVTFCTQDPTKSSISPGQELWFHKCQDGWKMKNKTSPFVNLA
How it was run: (§2)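 IC50 values were derived from the means of duplicate inhibition measurements.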

[4] = target: T2, Hepatic triacylglycerol lipase (Homo sapiens, UniProt P11150); test: Inhibition of human hepatic lipase expressed in African green monkey COS7 cells using PED-A1 as substrate incubated for 20 mins and measured every 20 secs for 10 mins by FRET assay; format: cell-based
T2 sequence (P11150 whole entry): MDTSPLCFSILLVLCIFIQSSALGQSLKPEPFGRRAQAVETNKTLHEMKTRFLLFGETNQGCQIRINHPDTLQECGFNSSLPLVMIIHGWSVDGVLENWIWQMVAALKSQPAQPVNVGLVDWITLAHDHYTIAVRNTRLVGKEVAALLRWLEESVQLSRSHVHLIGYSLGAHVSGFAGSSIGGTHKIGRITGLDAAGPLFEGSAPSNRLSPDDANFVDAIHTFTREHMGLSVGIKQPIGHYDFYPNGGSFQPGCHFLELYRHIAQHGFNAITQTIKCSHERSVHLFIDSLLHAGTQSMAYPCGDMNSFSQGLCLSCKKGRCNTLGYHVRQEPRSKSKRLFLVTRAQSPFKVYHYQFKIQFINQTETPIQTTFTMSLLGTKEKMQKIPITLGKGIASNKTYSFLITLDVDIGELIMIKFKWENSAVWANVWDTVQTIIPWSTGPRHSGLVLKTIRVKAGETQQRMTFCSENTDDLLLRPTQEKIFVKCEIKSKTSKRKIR
How it was run: (§3)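 IC50s were calculated from mean inhibition values of duplicate determinations.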

[5] = target: T3, Endothelial lipase (Homo sapiens, UniProt Q9Y5X9); test: Inhibition of human endothelial lipase using D31-POPC-HDL as substrate incubated for 2 hrs in presence of human serum by LC/MS analysis; how it was run: as §2
T3 sequence (Q9Y5X9 whole entry): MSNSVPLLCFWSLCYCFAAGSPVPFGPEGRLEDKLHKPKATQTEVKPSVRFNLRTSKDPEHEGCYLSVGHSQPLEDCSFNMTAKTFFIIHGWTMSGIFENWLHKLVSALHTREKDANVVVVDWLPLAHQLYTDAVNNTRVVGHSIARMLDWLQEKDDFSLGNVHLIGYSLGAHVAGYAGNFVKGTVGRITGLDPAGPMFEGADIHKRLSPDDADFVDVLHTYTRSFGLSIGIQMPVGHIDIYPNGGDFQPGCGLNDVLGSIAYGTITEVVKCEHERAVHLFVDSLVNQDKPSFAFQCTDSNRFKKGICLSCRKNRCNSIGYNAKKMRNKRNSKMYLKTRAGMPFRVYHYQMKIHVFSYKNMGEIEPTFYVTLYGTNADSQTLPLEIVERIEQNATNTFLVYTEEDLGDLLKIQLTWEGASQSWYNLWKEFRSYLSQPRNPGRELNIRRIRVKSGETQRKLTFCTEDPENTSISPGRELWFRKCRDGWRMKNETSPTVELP

[6] = Permeability of compound at pH 7.4 by PAMPA; format: ADME; conditions: read-out: permeability; how it was run: as §1
[7] = Ratio of Cmin in C57BL/6 mouse at 20 mg/kg, po bid measured after 8 hrs to IC50 for inhibition of mouse endothelial lipase expressed in HEK293F cells using D31-POPC-HDL as substrate incubated for 2 hrs in presence of mouse plasma by LC/MS analysis; format: organism-based; conditions: in vivo
[8] = target: T3, Endothelial lipase; test: Inhibition of human endothelial lipase derived from human HT1080 cell conditioned media using PED-A1 as substrate incubated for 20 mins and measured every 20 secs for 10 mins by FRET assay; how it was run: as §3
[9] = Plasma concentration in Balb/c mouse at 30 mg/kg, po measured after 24 hrs; format: ADME, organism-based
How it was run: (§4)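 Oral PK in fasted male balb/c mice. Dosing vehicle was ethanol/PEG 400/water (10:60:30).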

[10] = Cmin in C57BL/6 mouse at 20 mg/kg, po bid measured after 24 hrs; format: ADME, organism-based; conditions: in vivo, read-out: Cmin
How it was run: (§5)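 Satellite PK cohort of wild-type C57BL/6 mice given 20 mg/kg p.o. b.i.d. over 4 days. Plasma levels were taken at 8, 24 and 102 h.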

[11] = Half life in Balb/c mouse at 10 mg/kg, po; format: ADME, organism-based; conditions: in vivo; how it was run: as §4
[12] = Plasma concentration in Balb/c mouse at 10 mg/kg, po measured after 24 hrs; format: ADME, organism-based; how it was run: as §4
[13] = Total AUC in Balb/c mouse at 30 mg/kg, po measured after 24 hrs; format: ADME, organism-based; set-up: dose 30 mg/kg, route oral, time AUCmax; conditions: in vivo; how it was run: as §4
[14] = Ratio of Cmin in C57BL/6 mouse at 20 mg/kg, po bid measured after 102 hrs to IC50 for inhibition of mouse endothelial lipase expressed in HEK293F cells using D31-POPC-HDL as substrate incubated for 2 hrs in presence of mouse plasma by LC/MS analysis; format: organism-based; conditions: in vivo
[15] = target: T1, Endothelial lipase; test: Inhibition of endothelial lipase in hepatic lipase knock-out mouse plasma using D31-POPC-HDL as substrate incubated for 2 hrs by LC/MS analysis; format: cell-free; how it was run: as §2
[16] = Plasma concentration in Balb/c mouse at 30 mg/kg, po measured after 7 hrs; format: ADME, organism-based; how it was run: as §4
[17] = Half life in Balb/c mouse at 30 mg/kg, po; format: ADME, organism-based; conditions: in vivo; how it was run: as §4
[18] = Tmax in Balb/c mouse at 20 mg/kg, po; format: ADME, organism-based; conditions: in vivo; how it was run: as §4
[19] = Ratio of Cmin in Balb/c mouse at 20 mg/kg, po bid to IC50 for inhibition of mouse endothelial lipase expressed in HEK293F cells using D31-POPC-HDL as substrate incubated for 2 hrs in presence of mouse plasma by LC/MS analysis; format: organism-based; conditions: in vivo
[20] = Metabolic stability in Balb/c mouse liver microsomes assessed as parent compound remaining at 0.5 uM measured after 10 mins; format: ADME, Microsome; conditions: read-out: Stability
How it was run: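 Test compound at 0.5 μM was incubated for 10 min with mouse liver microsomes. The read-out is the percentage of parent remaining.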

[21] = Cmin in C57BL/6 mouse at 20 mg/kg, po bid measured after 8 hrs; format: ADME, organism-based; conditions: in vivo, read-out: Cmin; how it was run: as §5
[22] = tested on: Mus musculus; test: Increase in HDL-C level in C57BL/6 mouse plasma at 20 mg/kg, po bid measured after 1 to 4 days by FPLC analysis; format: functional, organism-based
How it was run: (§6)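 Wild-type C57BL/6 mice were dosed at 20 mg/kg p.o. b.i.d. for 4 days alongside a vehicle control group. Lipoprotein profiles were obtained by FPLC on day 1 and day 4, using plasma pooled from 8 mice.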

[23] = Cmax in Balb/c mouse at 20 mg/kg, po; format: ADME, organism-based; set-up: dose 20 mg/kg, route oral; conditions: in vivo; how it was run: as §4
[24] = tested on: Mus musculus; test: Effect on in LDL-C level in C57BL/6 mouse plasma at 20 mg/kg, po bid measured after 1 to 4 days by FPLC analysis; format: functional, organism-based; how it was run: as §6
[25] = Ratio of total AUC in Balb/c mouse at 20 mg/kg, po to total AUC in Balb/c mouse at 10 mg/kg, po measured after 24 hrs; format: ADME, organism-based; conditions: in vivo
How it was run: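 Ratio of AUCtotal between 20 and 10 mg/kg oral doses in fasted male balb/c mice. Vehicle was ethanol/PEG 400/water (10:60:30).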

[26] = Tmax in Balb/c mouse at 10 mg/kg, po; format: ADME, organism-based; conditions: in vivo; how it was run: as §4
[27] = Ratio of Cmin in C57BL/6 mouse at 20 mg/kg, po bid measured after 24 hrs to IC50 for inhibition of mouse endothelial lipase expressed in HEK293F cells using D31-POPC-HDL as substrate incubated for 2 hrs in presence of mouse plasma by LC/MS analysis; format: organism-based; conditions: in vivo
[28] = Total AUC in Balb/c mouse at 20 mg/kg, po measured after 24 hrs; format: ADME, organism-based; set-up: dose 20 mg/kg, time AUCmax, route oral; conditions: in vivo; how it was run: as §4
[29] = Half life in Balb/c mouse at 20 mg/kg, po; format: ADME, organism-based; conditions: in vivo; how it was run: as §4
[30] = Cmin in C57BL/6 mouse at 20 mg/kg, po bid measured after 102 hrs; format: ADME, organism-based; conditions: in vivo, read-out: Cmin; how it was run: as §5
[31] = Plasma concentration in Balb/c mouse at 20 mg/kg, po measured after 24 hrs; format: ADME, organism-based; how it was run: as §4
[32] = Cmax in Balb/c mouse at 10 mg/kg, po; format: ADME, organism-based; set-up: dose 10 mg/kg, route oral; conditions: in vivo; how it was run: as §4
[33] = Plasma concentration in Balb/c mouse at 20 mg/kg, po measured after 7 hrs; format: ADME, organism-based; how it was run: as §4
[34] = Plasma concentration in Balb/c mouse at 10 mg/kg, po measured after 7 hrs; format: ADME, organism-based; how it was run: as §4
[35] = Total AUC in Balb/c mouse at 10 mg/kg, po measured after 24 hrs; format: ADME, organism-based; set-up: dose 10 mg/kg, time AUCmax, route oral; conditions: in vivo; how it was run: as §4
[36] = Cmax in Balb/c mouse at 30 mg/kg, po; format: ADME, organism-based; set-up: dose 30 mg/kg, route oral; conditions: in vivo; how it was run: as §4
[37] = Tmax in Balb/c mouse at 30 mg/kg, po; format: ADME, organism-based; conditions: in vivo; how it was run: as §4

Papp [1]: 25.2 ×10⁻⁶ cm/s | IC50 [3]: 290 nM | IC50 [4]: 130 nM | IC50 [5]: 7 nM | Papp [6]: 38.9 ×10⁻⁶ cm/s
Structure (SMILES): CS(=O)(=O)C(C(=O)NCC(=O)NC1CC1)c1nc2ccc(-c3ccc(F)nc3)cc2s1 (stereo not drawn)
Ratio IC50 [2]: 2.8

Ratio [7]: > 15 | IC50 [8]: 4.6 nM | concentration at 24 h [9]: 25 nM | concentration at 24 h [10]: 1800 nM | half-life [11]: 2.2 h | concentration at 24 h [12]: 14 nM | AUC at 24 h [13]: 240 µM·h | Ratio [14]: > 15 | IC50 [15]: 310 nM | concentration at 7 h [16]: 2420 nM | half-life [17]: 2.3 h | Tmax [18]: 0.5 h | Ratio [19]: 23 | Papp [1]: 9.4 ×10⁻⁶ cm/s | remaining at 10 min, 0.5 µM [20]: 81% | concentration at 8 h [21]: 5200 nM | Cmax [23]: 143000 nM | Ratio [25]: 3.6 | Tmax [26]: 1 h | Ratio [27]: > 15 | AUC at 24 h [28]: 400 µM·h | half-life [29]: 2.3 h | IC50 [3]: 120 nM | concentration at 102 h [30]: 6500 nM | concentration at 24 h [31]: 45 nM | Cmax [32]: 39000 nM | concentration at 7 h [33]: 7400 nM | IC50 [4]: 230 nM | concentration at 7 h [34]: 1700 nM | IC50 [5]: 83 nM | AUC at 24 h [35]: 111 µM·h | Cmax [36]: 142000 nM | Tmax [37]: 0.25 h
Structure (SMILES): COCCS(=O)(=O)C(C(=O)NCC(=O)NC1CC1)c1nc2ccc(-c3ccc(F)nc3)cc2s1 (stereo not drawn)
Activity [22]: inactive | Activity [24]: inactive | Ratio IC50 [2]: 84

IC50 [8]: 10 nM | concentration at 24 h [12]: 130 nM | Papp [1]: 36.5 ×10⁻⁶ cm/s | remaining at 10 min, 0.5 µM [20]: 91% | Tmax [26]: 0.5 h | IC50 [3]: 100 to 210 nM | Cmax [32]: 3500 nM | IC50 [4]: 15 nM | concentration at 7 h [34]: 430 nM | AUC at 24 h [35]: 14 µM·h | Papp [6]: 36.8 ×10⁻⁶ cm/s
Structure (SMILES): CS(=O)(=O)C(C(=O)NCCS(N)(=O)=O)c1nc2ccc(-c3ccccc3)cc2s1 (stereo not drawn)
